# High-throughput results deposited in PubChem BioAssay by The Scripps Research Institute Molecular Screening Center.
# AHR act – human AHR activation | AHR-responsive luciferase reporter cells, luminescence | hit rate 2.5% among 320,000 | AID 2796 | activation, % at 5 µM; in the data active means activation above about 47%;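 further: 0% = vehicle wells and 100% = reference agonist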
# MC4R antagonist – antagonists of human melanocortin 4 receptor (MC4R); P32245; MC4R-expressing cells, MTII-stimulated cAMP, LANCE TR-FRET; inhibition, % at 6.5 µM; hit rate 0.48% among 360,000;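 active means inhibition above its plate's cutoff, the mean of tested wells on that plate plus 3 SD, cut at about 29% in these data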;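 further: 0% = Melanotan II alone and 100% = Melanotan II plus saturating MCL0020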
#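 Assay system: human MC4R-expressing U2OS cells; reagent: Melanotan II stimulation of cells; dosing: 6.5 µM single dose; timing: compound 30 min, challenge 1 h, detection 1 h; signal: TR-FRET cAMP assay; replicates: one well per compound, no replicates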
# MC4R barr agon – agonists of human melanocortin 4 receptor (MC4R) beta-arrestin | U2OS MC4R beta-arrestin complementation, luminescence; percent of melanotan II response, DMSO zero | AID 540308 | activation, % at 8.9 µM | P32245 | hit rate 0.98% among 360,000;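 active means activation above a per-plate cutoff, the mean activation of sample wells on that plate plus 3 SD, cut at about 8% in these data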
# FXN GAA850 act – activators of GAA850 frataxin (FXN) promoter. HEK293 lucGAA850 FXN promoter luciferase reporter, 24 h; percent of 10 µM SAHA response. activation, % at 6 µM. hit rate 0.56% among 360,000;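 active means activation above the average of all compounds screened plus 3 SD, cutoff fixed separately per campaign, cut at about 7.5% in these data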;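 further: 0% = DMSO wells and 100% = 10 µM SAHA wells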
# HTR2A ag – activates the mouse 5-HT2A serotonin receptor; CHO-K1 mHTR2A beta-arrestin complementation, luminescence; percent of 30 µM serotonin response; activation, % at 7.6 µM; hit rate 0.66% among 360,000;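 active means activation above a run cutoff, the mean activation of all tested compounds plus 3 SD, cut at about 14% in these data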;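 further: 0% = plate median of compound wells and 100% = 30 µM serotonin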
# Target sequence (P35363 whole entry, looked up): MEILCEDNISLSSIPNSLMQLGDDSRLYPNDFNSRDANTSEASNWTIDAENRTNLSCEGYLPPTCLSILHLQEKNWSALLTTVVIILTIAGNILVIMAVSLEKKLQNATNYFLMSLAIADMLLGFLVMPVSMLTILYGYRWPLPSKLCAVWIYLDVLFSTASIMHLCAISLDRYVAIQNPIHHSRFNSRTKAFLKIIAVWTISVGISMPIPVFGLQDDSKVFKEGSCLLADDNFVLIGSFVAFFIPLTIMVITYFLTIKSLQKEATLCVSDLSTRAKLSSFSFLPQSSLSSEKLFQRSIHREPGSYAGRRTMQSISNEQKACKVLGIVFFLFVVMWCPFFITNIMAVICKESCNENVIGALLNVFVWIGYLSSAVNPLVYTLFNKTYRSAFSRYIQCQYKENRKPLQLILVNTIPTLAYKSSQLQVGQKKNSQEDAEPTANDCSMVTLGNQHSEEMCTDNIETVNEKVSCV
# * = called active by the depositor; / = no result shown. The list is not random: actives were taken first. Their share in the collection is about 4.7%.
SMILES,AHR act,MC4R antagonist,MC4R barr agon,FXN GAA850 act,HTR2A ag
Cc1cccc(OCC(=O)N2CCC3(CC2)CC(=O)c2ccccc2O3)c1,0,0,-2,-1,-4
COc1ccc(C(=O)Nc2ccnn2C2CCN(C3CCC3)CC2)cc1,3,6,0,0,4
COc1ccccc1NC(=O)c1cc2cc(Br)ccc2cc1O,55*,20,3,-3,3
COc1ccc(C(=O)COc2ccccc2C(N)=O)cc1,3,21,0,1,2
CCCn1c(C(C)Nc2nc(-c3ccc(Cl)c([N+](=O)[O-])c3)cs2)nc2cc(Cl)c(N3CCCCC3)cc21 (centres undefined),4,0,-1,-1,5
Cc1ccc(OCC(=O)Oc2c(C)cccc2C)cc1,2,14,4,-2,0
CCOC(=O)N/N=C/c1cccc(Cl)c1Cl,30,7,-1,5,-1
CC(C)(C)c1ccc(C(=O)Nc2ncn[nH]2)cc1,70*,5,-2,4,-2
COc1cc(/C=N\NC(=O)c2ccc(-c3ccccc3)cc2)cc(OC)c1O,23,3,-3,1,-8
CC(=O)c1ccc(-c2cnc3c(NC=O)cc(-c4ccccc4Oc4ccccc4)cn23)cc1,/,2,1,-3,-4
COc1cc(C#N)ccc1OCC(=O)Nc1cccc(S(=O)(=O)N(C)c2ccccc2)c1,/,9,1,0,-3
O=C(Nc1nccs1)c1ccc2nccnc2c1,53*,-9,-2,1,-2
CC(C)(C)c1cc(NS(=O)(=O)c2ccc(Br)s2)no1,0,2,-2,-2,-6
CCOC(=O)CN(C(=O)Cn1nnc(-c2ccc(OC)cc2)n1)C(C(=O)NC1CCCC1)c1ccc(F)cc1 (centres undefined),0,5,-1,-2,1
Nc1ccc(C(=O)N/N=C/c2sc(N3CCOCC3)nc2-c2ccccc2)cc1,28,-12,-3,2,3
CCn1c2ccccc2c2cc(NC(=O)CC(C)=O)ccc21,57*,-5,-3,-2,-1
CC1=CCC(/C=N\Nc2nnc3c(n2)[nH]c2ccccc23)CC1 (centres undefined),55*,/,/,/,/
CSc1ccccc1OCc1cc(C(=O)NC(C)Cc2cccc(C)n2)no1 (centres undefined),53*,-1,-3,5,-3
Cc1cc2cc(CNC(=O)NC3CCCCC3)ccc2[nH]1,57*,13,-1,0,-4
CCc1nc2c(OCc3ccc(C(F)(F)F)cc3)cccn2c1N(C)C(=O)c1ccncc1,/,-2,0,-2,-5
CCOc1ccc(NC(=S)N(CCc2c(C)[nH]c3ccccc23)Cc2cccnc2)cc1,30,8,0,-1,-3
CCOc1ccc(C(=O)Nc2ccc(N3CCN(C)CC3)cc2)cc1Br,57*,-9,-1,1,-4
COc1cc(NC(=S)N2CCC(C(O)(c3ccccc3)c3ccccc3)CC2)cc(OC)c1,5,24,-3,0,-3
COC(=O)C1=C(C)N(c2ccc(C)c(C)c2)/C(=C/c2ccco2)C1=O,-2,4,-1,3,18*
Cc1ccc2oc(-c3cccc(NC(=O)Cn4cnc5c(=O)n(C)c(=O)n(C)c54)c3)nc2c1,23,/,/,/,/
SMILES,AHR act,MC4R antagonist,MC4R barr agon,FXN GAA850 act,HTR2A ag
CC(=O)OC(/C(O)=C(\C#N)c1nc2ccccc2[nH]1)c1ccccc1 (centres undefined),49*,6,0,0,0
O=c1c(-c2ccco2)[n+]([O-])c2ccccc2n1OCc1c(F)cccc1F,49*,-6,2,1,5
COc1ccc([C@H]2N[C@]3(CCCN(Cc4ccc(Cl)cc4)C3=O)[C@H]3C(=O)N(Cc4ccccc4)C(=O)[C@@H]23)cc1,/,5,-2,-9,-2
CC(=O)Nc1ccc(N2C(C(C)=O)=NN(c3ccc(Cl)cc3)C2c2sccc2C)cc1 (centres undefined),66*,11,3,-3,5
COc1cc(OC)cc(-c2c(-c3cccs3)c3cc(-c4ccn[nH]4)ccc3n2C)c1,64*,4,1,2,6
O=c1c2ccccc2sc2nc(CCl)nn12,/,-3,0,1,5
CCN(CC)S(=O)(=O)c1ccc(C(=O)NCC(=O)NCc2ccc3c(c2)OCO3)cc1,/,9,0,-3,-1
c1ccc([C@H]2CN3C(=N2)Sc2ccccc23)cc1,72*,-6,1,5,3
COc1ccccc1Nc1nc(-c2sc(NC(=O)CC(C)C)nc2C)cs1,71*,5,-1,0,4
Cc1ccc(Nc2nc(N)c([N+](=O)[O-])c(NCCO)n2)cc1C,81*,4,1,5,-1
O=C(COc1cccc(F)c1)Nc1nc(-c2cccnc2)cs1,54*,5,1,1,2
Cc1cc(N)ncc1[N+](=O)[O-],/,1,-2,0,3
O=S(=O)(Nc1ncccn1)c1ccc(F)cc1,/,-2,-1,1,-2
Cc1nnc(SCC(=O)Nc2cc(-c3cc(C)c(C)cc3C)nn2-c2ccccc2)s1,104*,28,-1,4,-6
COc1ccc(/C=N/NC(=O)c2cccc(Br)c2)cc1CSc1ccccn1,56*,11,-1,-1,-6
Cc1cc(C)c2sc(N(CCCN(C)C)C(=O)c3ccc(S(=O)(=O)N4CCc5ccccc5C4)cc3)nc2c1,10,-1,39*,-4,0
N#Cc1ccc(C(=O)N2CCCC(c3cc(C(=O)NCc4cccnc4)no3)C2)cc1 (centres undefined),/,20,1,-1,-2
Cc1ccc(NCC(=O)N/N=C\c2cccc(O)c2)cc1,65*,1,-1,2,-5
O=C(CSC1=Nc2ccccc2C2CC=NN12)Nc1ccc(F)c(F)c1F (centres undefined),51*,-7,5,3,2
CCOC(=O)c1ccc(NC(=O)C2CCCN(c3cnccn3)C2)cc1 (centres undefined),63*,4,-3,1,-8
COc1cccc(C(=O)Nc2ccc3c(cc2=O)[C@@H](NC(C)=O)CCc2cc(OC)c(OC)c(OC)c2-3)c1,-1,2,-2,-4,16*
CC1=NOC(=O)/C1=C\c1ccc(-c2ccc(Cl)c(C(=O)O)c2)o1,/,-4,1,1,1
COc1ccc(/C=N\NC(=O)c2cccc(F)c2)cc1COc1ccccc1,64*,-26,-4,1,-12
COCCN(CC(=O)Nc1ccccc1C(F)(F)F)C(=O)c1ccc(-n2cccn2)cc1,-1,11,-3,0,-3
COC(=O)Cn1c2nc3ccccc3nc2c2cccc(C)c21,/,4,1,4,-4
SMILES,AHR act,MC4R antagonist,MC4R barr agon,FXN GAA850 act,HTR2A ag
O=C(OCC(=O)N(CCc1ccccc1)Cc1ccccc1)c1ccc(F)c(S(=O)(=O)N2CCOCC2)c1,/,22,1,0,0
CCNC(=S)N1N=C2c3ccccc3CCC2C1c1ccc(F)cc1 (centres undefined),51*,4,0,0,1
CN1C(=O)NC(c2ccc(O)cc2)C2=C1CN(c1ccccc1)C2=O (centres undefined),0,8,0,0,-1
O=C(c1ccc(Br)o1)N1CCN(c2ncccn2)CC1,59*,10,-1,-2,5
Cc1ccc(N2CCN(C(=O)C(=O)c3ccc4c(c3)OCO4)CC2)cc1,/,/,/,/,0
CCOc1ccccc1NC(=O)NCc1cccnc1,84*,7,-2,-1,-2
